# Assay results published in ChEMBL document CHEMBL1153089, “Synthesis, antibacterial activities and molecular docking studies of peptide and Schiff bases as targeted antibiotics” (Bioorg Med Chem, 2009).
# Molecular target: T1, 3-oxoacyl-[acyl-carrier-protein] synthase 3 (Escherichia coli, UniProt C3TDZ2)
# T1 sequence (C3TDZ2 whole entry): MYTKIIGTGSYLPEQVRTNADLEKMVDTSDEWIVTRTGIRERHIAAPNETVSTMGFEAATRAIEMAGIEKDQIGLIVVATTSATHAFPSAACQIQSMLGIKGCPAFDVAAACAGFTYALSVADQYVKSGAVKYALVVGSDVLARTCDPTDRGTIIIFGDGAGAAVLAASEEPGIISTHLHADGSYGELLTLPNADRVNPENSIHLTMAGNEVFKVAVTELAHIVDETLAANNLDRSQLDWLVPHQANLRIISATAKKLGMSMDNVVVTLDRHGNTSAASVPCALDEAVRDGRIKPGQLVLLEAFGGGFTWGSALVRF
# Assay: Inhibition of Escherichia coli Beta-ketoacyl-ACP synthase III expressed in Escherichia coli BL21 (DE3) by liquid scintillation counting
# Settings: not given
# Summary of the method: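 His-tagged E. coli KAS III from pET30 in BL21(DE3), purified on Ni-NTA and stored in 20 mM Tris pH 7.6, 100 mM NaCl, 1 mM DTT, 20% glycerol. The radiometric assay precipitated product with ice-cold 10% TCA and redissolved it in 0.5 M NaOH. ³H incorporation was counted by liquid scintillation. Inhibitors were added from DMSO stock, with final DMSO ≤2%. IC50 was determined.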
row,IC50,SMILES
1,2.75 µM,O=C(NCC/N=C/c1cc(I)ccc1O)c1ccccc1O
2,16 µM,O=C(NCCCC/N=C/c1cc(Br)ccc1O)c1ccccc1O
3,112 µM,O=C(NCCCCCC/N=C/c1cc(F)ccc1O)c1ccccc1O
4,17.1 µM,O=C(NCC/N=C/c1cc(Br)ccc1O)c1ccccc1O
5,19.2 µM,O=C(NCCCC/N=C/c1cc(F)ccc1O)c1ccccc1O
6,8.69 µM,O=C(NCC/N=C/c1cc(Cl)ccc1O)c1ccccc1O
7,29.9 µM,O=C(NCCCCCC/N=C/c1cc(Br)ccc1O)c1ccccc1O
8,41.9 µM,O=C(NCCC/N=C/c1ccccc1O)c1ccccc1O
9,13.8 µM,O=C(NCCC/N=C/c1cc(Br)cc(Br)c1O)c1ccccc1O
10,25.5 µM,O=C(NCC/N=C/c1ccccc1O)c1ccccc1O
11,5.56 µM,O=C(NCCC/N=C/c1cc(F)ccc1O)c1ccccc1O
12,56.9 µM,O=C(NCCCCCC/N=C/c1cc(I)ccc1O)c1ccccc1O
13,3.54 µM,O=C(NCCC/N=C/c1cc(I)ccc1O)c1ccccc1O
14,34.2 µM,O=C(NCC/N=C/c1cc(F)ccc1O)c1ccccc1O
15,43.4 µM,O=C(NCCCC/N=C/c1ccccc1O)c1ccccc1O
16,0.875 µM,O=C(NCCC/N=C/c1cc(Br)ccc1O)c1ccccc1O
17,6.61 µM,O=C(NCCCC/N=C/c1cc(Br)cc(Br)c1O)c1ccccc1O
18,6.69 µM,O=C(NCCCC/N=C/c1cc(Cl)ccc1O)c1ccccc1O
19,26.7 µM,O=C(NCCCCCC/N=C/c1cc(Cl)ccc1O)c1ccccc1O
20,4.93 µM,O=C(NCCC/N=C/c1cc(Cl)ccc1O)c1ccccc1O
21,1.48 µM,O=C(NCCCC/N=C/c1cc(I)ccc1O)c1ccccc1O

# More lines, now with the values behind:
row,SMILES,IC50
1,Oc1ccccc1/C=N/CCCCCC/N=C/c1ccccc1O,44.6 µM
2,O=C(NCCCCCCNC(=O)c1ccccc1O)c1ccccc1O,> 140 µM
3,O=C(NCCCNC(=O)c1ccccc1O)c1ccccc1O,41.8 µM
4,O=C(NCC/N=C/c1cc(Cl)cc(Cl)c1O)c1ccccc1O,7.08 µM
5,Oc1ccccc1/C=N/CCC/N=C/c1ccccc1O,43.4 µM
6,O=C(NCCCCNC(=O)c1ccccc1O)c1ccccc1O,38.3 µM
7,Oc1ccccc1/C=N/CCCC/N=C/c1ccccc1O,44 µM
8,O=C(NCCCCCC/N=C/c1cc(Cl)cc(Cl)c1O)c1ccccc1O,> 122 µM
9,O=C(NCC/N=C/c1cc(Br)cc(Br)c1O)c1ccccc1O,1.22 µM
10,O=C(NCC/N=C/c1cc(I)cc(I)c1O)c1ccccc1O,23.7 µM
11,O=C(NCCC/N=C/c1c(O)ccc2ccccc12)c1ccccc1O,8.61 µM
12,Oc1ccccc1/C=N/CC/N=C/c1ccccc1O,> 186 µM
13,O=C(NCCCCCC/N=C/c1ccccc1O)c1ccccc1O,65.1 µM
14,O=C(NCCCCCC/N=C/c1cc(Br)cc(Br)c1O)c1ccccc1O,12.5 µM
15,O=C(NCCCCCC/N=C/c1cc(I)cc(I)c1O)c1ccccc1O,25.8 µM
16,O=C(NCCCCCC/N=C/c1c(O)ccc2ccccc12)c1ccccc1O,> 128 µM
17,O=C(NCCC/N=C/c1cc(Cl)cc(Cl)c1O)c1ccccc1O,7.49 µM
18,O=C(NCC/N=C/c1c(O)ccc2ccccc12)c1ccccc1O,29.2 µM
19,O=C(NCCNC(=O)c1ccccc1O)c1ccccc1O,55 µM
20,O=C(NCCC/N=C/c1cc(I)cc(I)c1O)c1ccccc1O,23.5 µM
21,O=C(NCCCC/N=C/c1cc(Cl)cc(Cl)c1O)c1ccccc1O,7.74 µM
22,O=C(NCCCC/N=C/c1cc(I)cc(I)c1O)c1ccccc1O,11.1 µM
23,O=C(NCCCC/N=C/c1c(O)ccc2ccccc12)c1ccccc1O,8.55 µM

# Test system: Escherichia coli
# Assay: Antimicrobial activity against Escherichia coli ATCC 35218 after 24 hrs by MTT assay
# Format: functional
# Settings: ATCC 35218, 24 h
# Summary of the method: (§1)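 MIC by broth microdilution in Mueller–Hinton medium. Compounds were serially diluted in DMSO in the medium. Inoculum was about 10⁵ cfu/mL. Plates were incubated at 37 °C for 24 h. MIC was read visually with MTT colorimetric staining.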
row,MIC,SMILES
1,25 µg/mL,O=C(NCC/N=C/c1cc(I)ccc1O)c1ccccc1O
2,3.13 µg/mL,O=C(NCCC/N=C/c1cc(F)ccc1O)c1ccccc1O
3,3.13 µg/mL,O=C(NCCC/N=C/c1cc(I)ccc1O)c1ccccc1O
4,0.39 µg/mL,O=C(NCCC/N=C/c1cc(Br)ccc1O)c1ccccc1O
5,> 50 µg/mL,O=C(NCCCC/N=C/c1cc(Cl)ccc1O)c1ccccc1O
6,25 µg/mL,O=C(NCCC/N=C/c1cc(Cl)ccc1O)c1ccccc1O
7,6.25 µg/mL,O=C(NCCCC/N=C/c1cc(I)ccc1O)c1ccccc1O

# The remaining lines, values behind:
row,SMILES,MIC
1,O=C(NCC/N=C/c1cc(Cl)cc(Cl)c1O)c1ccccc1O,1.56 µg/mL
2,O=C(NCC/N=C/c1cc(Br)cc(Br)c1O)c1ccccc1O,6.25 µg/mL
3,O=C(NCCC/N=C/c1c(O)ccc2ccccc12)c1ccccc1O,> 50 µg/mL

# Test system: Pseudomonas aeruginosa
# Assay: Antimicrobial activity against Pseudomonas aeruginosa ATCC 13525 after 24 hrs by MTT assay
# Format: functional
# Settings: ATCC 13525, 24 h
# Summary of the method: as §1
row,MIC,SMILES
1,> 50 µg/mL,O=C(NCC/N=C/c1cc(I)ccc1O)c1ccccc1O
2,1.56 µg/mL,O=C(NCCC/N=C/c1cc(F)ccc1O)c1ccccc1O
3,6.25 µg/mL,O=C(NCCC/N=C/c1cc(I)ccc1O)c1ccccc1O
4,3.13 µg/mL,O=C(NCCC/N=C/c1cc(Br)ccc1O)c1ccccc1O
5,12.5 µg/mL,O=C(NCCCC/N=C/c1cc(Cl)ccc1O)c1ccccc1O
6,> 50 µg/mL,O=C(NCCC/N=C/c1cc(Cl)ccc1O)c1ccccc1O
7,3.13 µg/mL,O=C(NCCCC/N=C/c1cc(I)ccc1O)c1ccccc1O

# More lines, now with the values behind:
row,SMILES,MIC
1,O=C(NCC/N=C/c1cc(Cl)cc(Cl)c1O)c1ccccc1O,> 50 µg/mL
2,O=C(NCC/N=C/c1cc(Br)cc(Br)c1O)c1ccccc1O,12.5 µg/mL
3,O=C(NCCC/N=C/c1c(O)ccc2ccccc12)c1ccccc1O,12.5 µg/mL

# Test system: Bacillus subtilis
# Assay: Antimicrobial activity against Bacillus subtilis ATCC 6633 after 24 hrs by MTT assay
# Format: functional
# Settings: ATCC 6633, 24 h
# Summary of the method: as §1
row,MIC,SMILES
1,> 50 µg/mL,O=C(NCC/N=C/c1cc(I)ccc1O)c1ccccc1O
2,25 µg/mL,O=C(NCCC/N=C/c1cc(F)ccc1O)c1ccccc1O
3,25 µg/mL,O=C(NCCC/N=C/c1cc(I)ccc1O)c1ccccc1O
4,1.56 µg/mL,O=C(NCCC/N=C/c1cc(Br)ccc1O)c1ccccc1O
5,25 µg/mL,O=C(NCCCC/N=C/c1cc(Cl)ccc1O)c1ccccc1O
6,> 50 µg/mL,O=C(NCCC/N=C/c1cc(Cl)ccc1O)c1ccccc1O
7,1.56 µg/mL,O=C(NCCCC/N=C/c1cc(I)ccc1O)c1ccccc1O

# Further lines, the compound ahead of its results:
row,SMILES,MIC
1,O=C(NCC/N=C/c1cc(Cl)cc(Cl)c1O)c1ccccc1O,3.13 µg/mL
2,O=C(NCC/N=C/c1cc(Br)cc(Br)c1O)c1ccccc1O,1.56 µg/mL
3,O=C(NCCC/N=C/c1c(O)ccc2ccccc12)c1ccccc1O,25 µg/mL

# Test system: Staphylococcus aureus
# Assay: Antimicrobial activity against Staphylococcus aureus ATCC 6538 after 24 hrs by MTT assay
# Format: functional
# Settings: ATCC 6538, 24 h
# Summary of the method: as §1
row,MIC,SMILES
1,25 µg/mL,O=C(NCC/N=C/c1cc(I)ccc1O)c1ccccc1O
2,1.56 µg/mL,O=C(NCCC/N=C/c1cc(F)ccc1O)c1ccccc1O
3,> 50 µg/mL,O=C(NCCC/N=C/c1cc(I)ccc1O)c1ccccc1O
4,3.13 µg/mL,O=C(NCCC/N=C/c1cc(Br)ccc1O)c1ccccc1O
5,25 µg/mL,O=C(NCCCC/N=C/c1cc(Cl)ccc1O)c1ccccc1O
6,> 50 µg/mL,O=C(NCCC/N=C/c1cc(Cl)ccc1O)c1ccccc1O
7,> 50 µg/mL,O=C(NCCCC/N=C/c1cc(I)ccc1O)c1ccccc1O

# The remaining lines, values behind:
row,SMILES,MIC
1,O=C(NCC/N=C/c1cc(Cl)cc(Cl)c1O)c1ccccc1O,> 50 µg/mL
2,O=C(NCC/N=C/c1cc(Br)cc(Br)c1O)c1ccccc1O,12.5 µg/mL
3,O=C(NCCC/N=C/c1c(O)ccc2ccccc12)c1ccccc1O,25 µg/mL
